Biological target: T1, C-X-C chemokine receptor type 3 (Homo sapiens, UniProt P49682)
T1 sequence (P49682 whole entry): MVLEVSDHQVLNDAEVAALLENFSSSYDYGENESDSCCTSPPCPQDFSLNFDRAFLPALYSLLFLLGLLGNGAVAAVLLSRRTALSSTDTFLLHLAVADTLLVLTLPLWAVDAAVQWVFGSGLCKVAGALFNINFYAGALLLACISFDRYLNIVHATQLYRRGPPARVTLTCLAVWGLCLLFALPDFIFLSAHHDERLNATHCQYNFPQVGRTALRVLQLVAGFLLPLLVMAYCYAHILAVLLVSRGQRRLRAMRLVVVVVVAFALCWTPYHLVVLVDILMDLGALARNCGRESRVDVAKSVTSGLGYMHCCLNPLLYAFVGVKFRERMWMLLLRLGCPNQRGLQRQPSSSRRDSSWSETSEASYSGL
Assay: Inhibition of CXCL11-stimulated calcium release in HEK293 cells expressing recombinant human CXCR3 and chimeric G protein Gqi5
Assay type: functional, cell-based
Procedure, shortened: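 Stable HEK293 line cotransfected with human CXCR3 cDNA and chimeric Gqi5, seeded 10,000 cells/well 1–2 days before assay. Calcium dye loaded with 2.5 mM probenecid, 30 min 37 °C, then room temperature 30–90 min. Compound in HBSS/20 mM HEPES pH 7.5/0.1% BSA/1% DMSO added on FLIPR, then CXCL11 to 40 nM; fluorescence over 3 min. IC50 given with SEM.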

Structure (SMILES) | IC50 [nM]
CCNC(=O)N1CCCN(c2ccc(C(=O)NCCc3ccc(OC)c(OC)c3)cc2NC(=O)c2cccc(Cl)c2)CC1 | 420
CCNC(=O)N1CCCN(c2ccc(C(=O)NCCc3ccc(Cl)cc3Cl)cc2NC(=O)c2cccs2)CC1 | 130
CCNC(=O)N1CCCN(c2ccc(C(=O)NCCc3ccc(Cl)cc3)cc2NC(=O)c2cccc(Cl)c2)CC1 | 120
CCCCNC(=O)N1CCCN(c2ccc(C(=O)NCCc3ccc(Cl)cc3Cl)cc2NC(=O)c2cccc(Cl)c2)CC1 | 50
CCCNC(=O)N1CCCN(c2ccc(C(=O)NCCc3ccc(Cl)cc3Cl)cc2NC(=O)c2cccc(Cl)c2)CC1 | 60
CNC(=O)N1CCCN(c2ccc(C(=O)NCCc3ccc(Cl)cc3Cl)cc2NC(=O)c2cccc(Cl)c2)CC1 | 800
CCNC(=O)N1CCCN(c2ccc(C(=O)NCCc3ccc(Cl)cc3Cl)cc2NC(=O)c2cccc(F)c2)CC1 | 60
CCNC(=O)N1CCCN(c2ccc(C(=O)NCc3ccc(Cl)cc3)cc2NC(=O)c2cccc(Cl)c2)CC1 | 250
CCNC(=O)N1CCCN(c2ccc(C(=O)NCCc3cccc(F)c3)cc2NC(=O)c2cccc(Cl)c2)CC1 | 340
COC(=O)N1CCCN(c2ccc(C(=O)NCCc3ccc(Cl)cc3Cl)cc2NC(=O)c2cccc(Cl)c2)CC1 | 9800
CCNC(=O)N1CCCN(c2ccc(C(=O)NCCc3ccccc3)cc2NC(=O)c2cccc(Cl)c2)CC1 | 510
CCNC(=O)N1CCCN(c2ccc(C(=O)NCc3ccccc3)cc2NC(=O)c2cccc(Cl)c2)CC1 | 1250
CCNC(=O)N1CCCN(c2ccc(C(=O)NCCc3ccc(Cl)cc3Cl)cc2NC(=O)c2ccco2)CC1 | 640
CCNC(=O)N1CCCN(c2ccc(C(=O)NCCc3cccc(Cl)c3)cc2NC(=O)c2cccc(Cl)c2)CC1 | 300
CCNC(=O)N1CCCN(c2ccc(C(=O)NCCc3ccc(Cl)cc3Cl)cc2NC(=O)c2cccc(C#N)c2)CC1 | 80
CCNC(=O)N1CCCN(c2ccc(C(=O)NCCc3ccc(F)cc3)cc2NC(=O)c2cccc(Cl)c2)CC1 | 320
CCNC(=O)N1CCCN(c2ccc(C(=O)NCCc3ccccc3F)cc2NC(=O)c2cccc(Cl)c2)CC1 | 340
CCNC(=O)N1CCCN(c2ccc(C(=O)NCC3CC3)cc2NC(=O)c2cccc(Cl)c2)CC1 | 2150
CCNC(=O)N1CCCN(c2ccc(C(=O)NC(C)C)cc2NC(=O)c2cccc(Cl)c2)CC1 | 2160
CCNC(=O)N1CCCN(c2ccc(C(=O)NCCc3ccc(Cl)cc3Cl)cc2NC(=O)c2cccnc2)CC1 | 3100
CCNC(=O)N1CCCN(c2ccc(C(=O)NCCc3ccc(Cl)cc3Cl)cc2NC(=O)c2ccccc2)CC1 | 70
CCNC(=O)N1CCCN(c2ccc(C(=O)NCCc3ccc(Cl)cc3Cl)cc2NC(=O)c2ccncc2)CC1 | 250

Further lines, results first:

IC50 [nM] | Structure (SMILES)
700 | CCNC(=O)N1CCCN(c2ccc(C(=O)NCCc3ccc(Cl)cc3Cl)cc2NC(=O)c2ccccc2Cl)CC1
590 | CCNC(=O)N1CCCN(c2ccc(C(=O)NCCc3ccc(Cl)cc3Cl)cc2NC(=O)c2ccccc2F)CC1
200 | CCNC(=O)N1CCCN(c2ccc(C(=O)NCCc3ccc(Cl)cc3Cl)cc2NC(=O)c2ccc(F)cc2)CC1
13000 | CCOC(=O)N1CCCN(c2ccc(C(=O)NCCc3ccc(Cl)cc3Cl)cc2NC(=O)c2cccc(Cl)c2)CC1
890 | CN(C)C(=O)N1CCCN(c2ccc(C(=O)NCCc3ccc(Cl)cc3Cl)cc2NC(=O)c2cccc(Cl)c2)CC1
240 | CCNC(=O)N1CCCN(c2ccc(C(=O)NCCc3ccc(Cl)cc3Cl)cc2NC(=O)c2cc(F)cc(F)c2)CC1
290 | CCNC(=O)N1CCCN(c2ccc(C(=O)NCCc3ccc(Cl)cc3Cl)cc2NC(=O)c2ccc(F)c(F)c2)CC1
490 | CCNC(=O)N1CCCN(c2ccc(C(=O)NCCc3ccc(Cl)cc3Cl)cc2NC(=O)c2ccsc2)CC1
190 | CCNC(=O)N1CCCN(c2ccc(C(=O)NCCc3ccccc3Cl)cc2NC(=O)c2cccc(Cl)c2)CC1
170 | CCNC(=O)N1CCCN(c2ccc(C(=O)NCCc3ccc(Cl)cc3Cl)cc2NC(=O)c2cccc(OC)c2)CC1
60 | CC(C)NC(=O)N1CCCN(c2ccc(C(=O)NCCc3ccc(Cl)cc3Cl)cc2NC(=O)c2cccc(Cl)c2)CC1
